The source made the active and inactive calls. The calls are words filed in the database; no cut-off is given here.

In assay [1] the test system is Human immunodeficiency virus 1. As to the kind of experiment: Antiviral activity in long term culture of HIV1 KK infected PBMCs after 67 passages assessed as p24 antigen levels at escalating concentrations. In kind it is functional, organism-based. The note with it: Human immunodeficiency virus 1, KK. In a few lines:
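PHA-stimulated PBMCs (5 × 10^6) were infected with R5 clinical isolate KK (100 ng p24) and held compound-free for 2 days at 37°C, then washed. Culture started at 0.2 nM drug and was passaged weekly with fresh same-donor PBMCs. Drug was escalated when treated-culture supernatant p24 (ELISA) exceeded 50% of a parallel untreated control at two consecutive passages.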

In assay [2] the test system is Human immunodeficiency virus 1. Description: Ratio of IC50 for HIV1 KK infected PBMC to IC50 for compound treated HIV1 KK infected PBMC after 67 passages. In kind it is functional. The method, boiled down: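 PHA-stimulated PBMCs infected with the passage-67 escape virus (1,400 CCID50, 4 h) were washed and exposed to 0.1–10,000 nM compound, split 1:2 on day 4, and read for day-7 supernatant p24 by ELISA. Triplicate wells in two donor experiments. Fold change = […].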

The test system of assay [3] is Human immunodeficiency virus 1. As to the kind of experiment: Antiviral activity in long term culture of HIV1 KK infected PBMCs after 8 passages assessed as p24 antigen levels. It is filed as functional, organism-based. The note with it: Human immunodeficiency virus 1, KK. In a few lines: (§1)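 Viruses were isolated at the stated passage from the drug-escalation culture and from the parallel untreated culture, then propagated once in PBMCs. PHA-stimulated PBMCs were infected with 1,400 CCID50 for 4 h, washed, and seeded with 0.1–10,000 nM compound. Cells were split 1:2 on day 4, and supernatant p24 was read by ELISA on day 7. Triplicate wells, two experiments with different donors; IC50 from a logistic least-squares fit.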

Assay [4] deals with Human immunodeficiency virus 1. Description: Inhibition of HIV1 KK infected PBMC. In kind it is functional, organism-based. Particulars: Human immunodeficiency virus 1, KK.
The test system of assay [5] is Human immunodeficiency virus 1. Description: Antiviral activity in long term culture of HIV1 KK infected PBMCs after 43 passages assessed as p24 antigen levels. It is filed as functional, organism-based. Particulars: Human immunodeficiency virus 1, KK. The method, boiled down: as §1
Assay [6] concerns Human immunodeficiency virus 1. Description: Antiviral activity in long term culture of HIV1 KK infected PBMCs after 56 passages assessed as p24 antigen levels. Particulars: Human immunodeficiency virus 1, KK. In kind it is functional, organism-based. The method, boiled down: as §1
Assay [7] relates to Human immunodeficiency virus 1. As to the kind of experiment: Inhibition of R5 HIV1 replication at 5 uM. It is filed as functional, organism-based.

Regarding `Cc1ccc(-c2ccc3c(c2)C=C(C(=O)Nc2ccc(C[N+](C)(C)C4CCOCC4)cc2)CCC3)cc1.[Cl-]`, the half-maximal inhibitory concentration (IC50) (in general, the concentration at which inhibition is half-maximal) in assay [1] came to 77 nM. Also, in assay [2], the “Ratio IC50” value was found to be 37.

In the case of `CCCCOCCOc1ccc(-c2ccc3c(c2)/C=C(/C(=O)Nc2ccc([S@@+]([O-])Cc4cncn4CCC)cc2)CCCN3CC(C)C)cc1.CS(=O)(=O)O` [CENICRIVIROC MESYLATE], the IC50 was 0.24 nM in assay [3]; 0.14 nM in assay [4]; above 10000 nM in assay [1]; 0.2 nM in assay [5]; 67 nM in assay [6]. Further, in assay [2], the “Ratio IC50” value is given as above 230000. In assay [7], the outcome was Active.

In the case of `CC(=O)N1CCC(C(=O)N(CCCN2CCC(Cc3ccc(C(N)=O)cc3)CC2)c2ccc(C)c(Cl)c2)CC1`, in assay [1], the half-maximal inhibitory concentration (IC50) amounted to 1.3 nM. In addition, the “Ratio IC50” value in assay [2] came to 1.6.

Source of the values: ChEMBL document CHEMBL1142191, “Isolation and characterization of human immunodeficiency virus type 1 resistant to the small-molecule CCR5 antagonist TAK-652” (Antimicrob Agents Chemother, 2007).
